Assay [1] deals with Aldo-keto reductase family 1 member B1 (Bos taurus) (UniProt P16116). The assay can be described thus: […] inhibition of aldose reductase in partially purified bovine lens preparation at 10e-6 M concentration. The essentials:
(§1)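 Enzyme partially purified from bovine lens by a published method, with the final chromatographic step omitted. Test compound was added at 1×10^-6 or 1×10^-7 M. Assays were run in duplicate, and the read-out was % inhibition of enzymatic activity.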

Assay [2] has the same target. The assay can be described thus: […] inhibition of aldose reductase in partially purified bovine lens preparation at 10e-7 M concentration. In outline: as §1
The subject of assay [3] is Rattus norvegicus. The assay is described as follows: In vivo inhibition of galactitol accumulation in the diaphragm of rat. at a dose of 56 mg/kg/day; NS=not significant. Format: functional, organism-based.
In assay [4] the test system is Rattus norvegicus. The assay can be described thus: […] inhibition of sorbitol accumulation in rat sciatic nerves at 5*10e-6 M concentration. The conditions noted are these: in the assay text read “In vitro” for “In vivo”. The class given is functional, Sciatic nerve. In outline:
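Sciatic nerves from male Sprague-Dawley rats (200–250 g), removed after CO2 euthanasia, incubated ex vivo for 3 h at 37 °C under 95% air/5% CO2 in Hank's salts buffer, pH 7.4, with 50 mM glucose and 5 × 10^-6 M test compound. Triplicate incubations; nerve sorbitol measured in duplicate by spectrofluorometric assay. Reported as % inhibition of sorbitol accumulation.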

Assay [5] concerns Rattus norvegicus. The assay can be described thus: In vivo inhibition of galactitol accumulation in the sciatic nerves of rat at a dose of 56 mg/kg/day; NS=not significant. Format: functional, organism-based. The conditions noted are these: Sciatic nerve.
The test system of assay [6] is Rattus norvegicus. The assay can be described thus: In vivo inhibition of sorbitol accumulation in rat sciatic nerves at 5*10e-5 M concentration. Format: functional, Sciatic nerve. The conditions noted are these: in the assay text read “In vitro” for “In vivo”. In outline:
(§2)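 Sciatic nerves were taken from male Sprague-Dawley rats (200–250 g) after CO2 euthanasia. Nerves were incubated 3 h at 37 °C under 95% air/5% CO2 in Hank's salts buffer, pH 7.4, with 50 mM glucose and (0–5)×10^-5 M compound, in triplicate. Nerve sorbitol was measured spectrofluorometrically in duplicate, and the read-out was % inhibition of sorbitol accumulation.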

Assay [7] addresses Aldo-keto reductase family 1 member B1 (Bos taurus) (UniProt P16116). The assay can be described thus: Inhibition of aldose reductase in partially purified bovine lens preparation at 10e-6 M. In outline: (§3)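 Aldose reductase partially purified from bovine lens, with the final chromatographic step of the earlier preparation omitted. Assay run in duplicate with test compound at 1 × 10^-6 M or 1 × 10^-7 M. Reported as % inhibition of enzymatic activity.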

The subject of assay [8] is Rattus norvegicus. The assay can be described thus: In vivo inhibition of galactitol accumulation in the sciatic nerves of rat at a dose of 107 mg/kg/day. Format: functional. The conditions noted are these: Sciatic nerve.
The subject of assay [9] is Rattus norvegicus. The assay is described as follows: […] inhibition of sorbitol accumulation in rat sciatic nerves at 10e-5 M concentration. The class given is functional, Sciatic nerve. The essentials:
as §2

The subject of assay [10] is Rattus norvegicus. The assay is described as follows: In vivo inhibition of sorbitol accumulation in rat sciatic nerves at 10e-6 M concentration. Format: functional, Sciatic nerve. In outline:
as §2

The target of assay [11] is Aldo-keto reductase family 1 member B1 (Bos taurus) (UniProt P16116). The assay can be described thus: Inhibition of aldose reductase in partially purified bovine lens preparation at 10e-7 M concentration. The essentials:
as §3

For assay [12], the system named is Rattus norvegicus. The assay is described as follows: In vivo inhibition of galactitol accumulation in the diaphragm of rat at a dose of 107 mg/kg/day. Format: functional.
Assay [13] concerns Rattus norvegicus. The assay is described as follows: In vivo inhibition of galactitol accumulation in the sciatic nerves of rat at a dose of 100 mg/kg/day. The class given is functional. Particulars: Sciatic nerve.
Assay [14] concerns Rattus norvegicus. The assay can be described thus: In vivo inhibition of galactitol accumulation in the diaphragm of rat at a dose of 100 mg/kg/day. Format: functional.
Assay [15] relates to Rattus norvegicus. The assay is described as follows: In vivo inhibition of galactitol accumulation in the sciatic nerves of ratat a dose of 106 mg/kg/day. The class given is functional. Particulars: Sciatic nerve.
The test system of assay [16] is Rattus norvegicus. The assay can be described thus: In vivo inhibition of galactitol accumulation in the diaphragm of rat at a dose of 106 mg/kg/day. Format: functional.
The test system of assay [17] is Rattus norvegicus. The assay is described as follows: In vivo inhibition of galactitol accumulation in the diaphragm of rat vat a dose of 6 mg/kg/day. Format: functional.
The subject of assay [18] is Rattus norvegicus. The assay is described as follows: In vivo inhibition of galactitol accumulation in the sciatic nerves of rat at a dose of 6 mg/kg/day. The class given is functional. The conditions noted are these: Sciatic nerve.
The test system of assay [19] is Rattus norvegicus. The assay can be described thus: In vivo inhibition of galactitol accumulation in the diaphragm of rat at a dose of 57 mg/kg/day. The class given is functional.
The subject of assay [20] is Rattus norvegicus. The assay is described as follows: In vivo inhibition of galactitol accumulation in the diaphragm of rat at a dose of 97 mg/kg/day. Format: functional.
Assay [21] deals with Rattus norvegicus. The assay can be described thus: In vivo inhibition of galactitol accumulation in the sciatic nerves of rat at a dose of 57 mg/kg/day. Particulars: Sciatic nerve. Format: functional.
Assay [22] relates to Rattus norvegicus. The assay can be described thus: In vivo inhibition of galactitol accumulation in the sciatic nerves of rat at a dose of 97 mg/kg/day. Format: functional. The conditions noted are these: Sciatic nerve.
Assay [23] concerns Rattus norvegicus. The assay is described as follows: In vivo inhibition of galactitol accumulation in the diaphragm of rat. at a dose of 50 mg/kg/day; NS=not significant. The class given is functional, organism-based.
In assay [24] the test system is Rattus norvegicus. The assay can be described thus: In vivo inhibition of galactitol accumulation in the sciatic nerves of rat at a dose of 50 mg/kg/day; NS=not significant. The conditions noted are these: Sciatic nerve. Format: functional, organism-based.
The subject of assay [25] is Rattus norvegicus. The assay can be described thus: In vivo inhibition of galactitol accumulation in the sciatic nerves of rat at a dose of 100 mg/kg/day; NS=not significant. Format: functional, organism-based. The conditions noted are these: Sciatic nerve.
Assay [26] relates to Rattus norvegicus. The assay can be described thus: […] inhibition of sorbitol accumulation in rat sciatic nerves at 10e-6 M concentration; NS=not significant. Format: functional. The conditions noted are these: Sciatic nerve. In outline:
as §2

Activity calls are given as the source filed them. The rule behind the calls is not given here.

Take `COc1ccc2c(/C(=N/S(=O)(=O)C(F)(F)F)N(C)CC(=O)O)cccc2c1C(F)(F)F`: the figures for the inhibition in assay [1] and in [2] were 94% and 69%, respectively. Besides, the inhibition result with Rattus norvegicus [3] and in the assay on Rattus norvegicus [5] was “inactive” throughout. Also, the Inhibition came to 36% in the assay with Rattus norvegicus [4] and 71% with Rattus norvegicus [6].

Take `COc1ccc2c(C(=O)N(C=O)CC(=O)O)cccc2c1C(F)(F)F`: the values for the inhibition in assay [7] and in [11] were 96% and 89%, respectively. In addition, the results for the inhibition in vivo at 107 mg/kg/day in the assay on Rattus norvegicus [8] and in the assay with Rattus norvegicus [12] were 51% and 82%, respectively. The Inhibition in the assay on Rattus norvegicus [9] is 65%; with Rattus norvegicus [10], 42%.

As to `COc1ccc2c(C(=O)N(CC(=O)O)C(C)=O)cccc2c1C(F)(F)F`, the results for the inhibition in [7] and in assay [11] were 91% and 61%, respectively. For the same compound, the figures for the inhibition in vivo at 100 mg/kg/day in the assay on Rattus norvegicus [13] and in the assay on Rattus norvegicus [14] were 36% and 39%, respectively. Further, the Inhibition in the assay with Rattus norvegicus [9] is 62%; with Rattus norvegicus [10] it was 40%.

For `CSc1ccc2c(C(=O)N(C)CC(=O)O)cccc2c1C(F)(F)F`, the inhibition in [7] amounted to 85%; in assay [11], 51%. The inhibition in vivo at 106 mg/kg/day is 36% in the assay with Rattus norvegicus [15] and 73% in the assay on Rattus norvegicus [16]. Also, the Inhibition in the assay with Rattus norvegicus [9] turned out to be 73%; with Rattus norvegicus [10] it was 34%.

In the case of `COc1ccc2c(C(=S)N(C)CC(=O)O)cccc2c1C(F)(F)F` [TOLRESTAT], the Inhibition with Rattus norvegicus [9] was 82%; with Rattus norvegicus [4], 76%. In addition, the inhibition in vivo at 6 mg/kg/day with Rattus norvegicus [17] worked out at 80%; with Rattus norvegicus [18] it was 53%.

For the compound `CCOC(=O)N(CC(=O)O)C(=O)c1cccc2c(C(F)(F)F)c(OC)ccc12`, the inhibition turned out to be 98% in assay [7] and 81% in assay [11]. Further, the Inhibition in the assay on Rattus norvegicus [9] amounted to 88%; in the assay on Rattus norvegicus [10], 51%. Further, the inhibition in vivo at 57 mg/kg/day in the assay on Rattus norvegicus [19] is 70%; in the assay on Rattus norvegicus [21], 56%. Further, the results for the inhibition in vivo at 97 mg/kg/day with Rattus norvegicus [20] and in the assay with Rattus norvegicus [22] were 83% and 90%, respectively.

For `COc1ccc2c(C(=O)N(CC(=O)O)C(=O)c3ccccc3)cccc2c1C(F)(F)F`, the values for the inhibition in assay [7] and in assay [11] were 62% and 15%, respectively. Further, the inhibition result with Rattus norvegicus [23] and in the assay on Rattus norvegicus [24] was “inactive” each time. Moreover, the Inhibition with Rattus norvegicus [9] is recorded as 31%; in the assay on Rattus norvegicus [10], 40%.

Turning to `COc1ccc2c(C(=O)N(CC(=O)O)C(=O)N(C)C)cccc2c1C(F)(F)F`, in assay [7], the inhibition came to 3%. In addition, the inhibition entry in the assay with Rattus norvegicus [25] and with Rattus norvegicus [26] was “inactive” throughout. This compound yielded an Inhibition with Rattus norvegicus [9] of 34%. The same compound yielded an inhibition in vivo at 100 mg/kg/day in the assay on Rattus norvegicus [14] of 21%.

The inhibition is the relative decrease from the control value, in per cent. As a reminder, the Inhibition is how much of the control response was suppressed. Usually inhibition in vivo stands for the change of the read-out against control, counted positive when it falls. Read a low inhibition in vivo as a response near the control.

The values above are taken from ChEMBL document CHEMBL1124370 (1989).
